According to PMC9124159 (Molecular Diversity, 2022):
In brackets after ≈: the same amount, converted by molar mass. Several values for one entry are separate records, joined by “and”; a condition that tells them apart may be missing. Equal entries are not always repeated. Entries after “also recorded” stand apart in the source; their conditions may differ. Where two headings read alike, the source gives them in different places.

Experiments:
[1] = test system: GFP reporter strain of Mtb (Mtb pMSp12: GFP); format: cell-based, Mycobacterium tuberculosis
H37Rv strain of Mtb = H37Rv strain of Mtb in vitro; cited from earlier work
[2] = MTT cytotoxicity assay, BJ-5ta cells; format: cell-based, Human; conditions: human, BJ-5ta cells (hTERT immortalized human skin fibroblasts)
How it was run: (§1)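 BJ-5ta fibroblasts seeded at 1.8 × 10⁴ cells/well, 24 h at 37 °C, 5% CO2. Then exposed 48 h to test compound at 1, 5 or 10 µM in 0.15% DMSO, 3 technical repeats. Dead-cell control was 0.2% Triton X-100 for 15 min. After PBS rinses, MTT 0.5 mg/ml final for 4 h, formazan dissolved in DMSO. A560 minus A630, DMSO-blank-corrected, % of untreated cells; mean ± SD.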

[3] = test system: BJ-5ta (hTERT immortalized Human skin fibroblasts); test: MTT cytotoxicity assay, BJ-5ta cells; format: cell-based; conditions: BJ-5ta, 48 h, MTT
How it was run: as §1

Vero cell line = test: MTT cytotoxicity assay, Vero cells; format: cell-based; conditions: 48 h
How it was run: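 Vero cells plated at 3.0 × 10³ cells/well, 24 h at 37 °C, 5% CO2. Then 48 h exposure to test compound at 1, 5 or 10 µM in 0.15% DMSO, triplicate technical repeats. Positive control was 0.2% Triton X-100 for 15 min. Cells PBS-rinsed, MTT 0.5 mg/ml final for 4 h, formazan dissolved in DMSO. Absorbance 560 nm against 630 nm background; survival vs untreated cells; SD, n = 3.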

| Compound | MIC90 [1] | other results |
| --- | --- | --- |
| Brc1ccc(Nc2ncnc3[nH]ccc23)cc1 [Compound 10, N-(4-bromophenyl)-7H-pyrrolo[2,3-d]pyrimidin-4-amine] | 3.9 µM and 3.90 µM | – |
| Fc1cccc(Nc2ncnc3[nH]ccc23)c1 [Compound 3, N-(3-fluorophenyl)-7H-pyrrolo[2,3-d]pyrimidin-4-amine] | > 125 µM | – |
| c1ccc(CCCNc2ncnc3[nH]ccc23)cc1 [Compound 22, N-(3-phenylpropyl)-7H-pyrrolo[2,3-d]pyrimidin-4-amine] | 14.45 µM (≈ 3.65 µg/mL) | – |
| OCCNCCNc1ncnc2[nH]ccc12 [Compound 26, 2-((2-((7H-pyrrolo[2,3-d]pyrimidin-4-yl)amino)ethyl)amino)ethan-1-ol] | 125 µM (≈ 27.7 µg/mL) | – |
| CO[C@H]1/C=C/O[C@@]2(C)Oc3c(C)c(O)c4c(O)c(c(/C=N/N5CCN(C)CC5)c(O)c4c3C2=O)NC(=O)/C(C)=C\C=C\[C@H](C)[C@H](O)[C@@H](C)[C@@H](O)[C@@H](C)[C@H](OC(C)=O)[C@@H]1C [RF, rifampicin] | – | MIC (H37Rv strain of Mtb): 0.09 µM (≈ 0.0741 µg/mL) |
| N-(2-methoxy-4-nitrophenyl)-7H-pyrrolo[2,3-d]pyrimidin-4-amine [Compound 14] | > 125 µM | – |
| CC(C)OCCCNc1ncnc2[nH]ccc12 [Compound 27, N-(3-isopropoxypropyl)-7H-pyrrolo[2,3-d]pyrimidin-4-amine] | 125 µM (≈ 29.3 µg/mL) | – |
| c1ccc(CCCCNc2ncnc3[nH]ccc23)cc1 [Compound 23, N-(4-phenylbutyl)-7H-pyrrolo[2,3-d]pyrimidin-4-amine] | 3.713 µM and 3.71 µM | – |
| N-(3-(trifluoromethyl)phenyl)-7,7a-dihydro-1H-pyrrolo[2,3-d]pyrimidin-4-amine [Compound 4] | 62.5 µM | – |
| N-(3-nitrophenyl)-7H-pyrrolo[2,3-d]pyrimidin-4-amine [Compound 13] | 62.5 µM | – |
| c1ccc(Nc2ncnc3[nH]ccc23)cc1 [Compound 1, N-phenyl-7H-pyrrolo[2,3-d]pyrimidin-4-amine] | 62.5 µM (≈ 13.1 µg/mL) | – |
| c1nc(Nc2ccc(N3CCOCC3)cc2)c2cc[nH]c2n1 [Compound 15, N-(4-morpholinophenyl)-7H-pyrrolo[2,3-d]pyrimidin-4-amine] | 3.906 µM and 3.90 µM | – |
| N-(3-morpholinopropyl)-7H-pyrrolo[2,3-d]pyrimidin-4-amine [Compound 28] | 125 µM | – |
| c1ccc(Oc2ccc(Nc3ncnc4[nH]ccc34)cc2)cc1 [Compound 11, N-(4-phenoxyphenyl)-7H-pyrrolo[2,3-d]pyrimidin-4-amine] | 0.488 µM (≈ 0.148 µg/mL) | MIC90 ([1]; […], no unit printed in the conclusion): 0.488; viability at 48 h, 1 µM [2]: 115%; Cytotoxicity (in words) [3]: weakly cytotoxic; also recorded: weak cytotoxicity; Cytotoxicity (in words) (Vero cell line): no potential cytotoxicity risk; Cytotoxicity (in words) (Vero cell line; listed as N-(4-phenoxy phenyl)-7H-pyrrolo[2,3-d]pyrimidin-4-amine): non-cytotoxic; Cell viability reduction (Vero cell line; highest concentration tested (1, 5, 10 µM tested)): no cell viability reduction observed |
